From ChEMBL document CHEMBL3826969, “Synthesis and anticancer potential of novel xanthone derivatives with 3,6-substituted chains” (Bioorg Med Chem, 2016) come the findings set out here.

Each structure is given as a SMILES string.

Usually IC50 stands for the concentration needed to halve the response being measured.

The subject of test [1] is A549. Kind of test: Cell cycle arrest in human A549 cells assessed as accumulation at G0/G1 phase after 48 hrs by propidium iodide staining based flow cytometry (reference value: 68.1 %). Type of test: functional. The method, boiled down: (§1)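 A549 cells exposed 48 h to 25 µM xanthone derivative, fixed overnight in 70% ethanol, then stained 30 min at room temperature with 50 µg/mL propidium iodide, 200 µg/mL RNase A and 0.3% Triton X-100. Sub-G1, G0/1, S and G2/M fractions were measured by flow cytometry. Three independent experiments.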
Background: A flow cytometer gives signals particle by particle.

A further test deals with ASPC1. Description: Cytotoxicity against human AsPC1 cells assessed as cell growth inhibition after 48 hrs by MTT assay. Type of test: functional, cell-based. As to conditions: ASPC1, 48 h. The method, boiled down:
(§2)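 Cells seeded in 96-well plates (MDA-MB-231, A549, AsPC-1 5×10^3; PC-3 8×10^3; HCT116 1×10^4 per well), attached 24 h in RPMI-1640 with 10% fetal calf serum at 37°C, 5% CO2. Serially diluted compound (final 0–400 μM, DMSO <0.1%) added for 48 h; 5-FU positive control. MTT read at 560 nm, triplicate; viability = treated/vehicle mean OD.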

In a further test the test system is MDA-MB-231. Description: Cytotoxicity against human MDA-MB-231 cells assessed as cell growth inhibition after 48 hrs by MTT assay. Type of test: functional, cell-based. Conditions: MDA-MB-231, 48 h. The gist of the method: as §2
On the technique in general: Tetrazolium assays rely on reduction of a dye to a coloured formazan, in cell work by metabolically active cells.

Test [2] in a line: Cytotoxicity against human HCT116 cells assessed as cell growth inhibition after 48 hrs by MTT assay. Type of test: functional, cell-based. Conditions: HCT-116, 48 h. The method, boiled down: as §2
In test [3] the test system is A549. Kind of test: Cytotoxicity against human A549 cells assessed as cell growth inhibition after 48 hrs by MTT assay. Type of test: functional, cell-based. As to conditions: A549, 48 h. The method, boiled down: as §2
The nature of test [4]: Cytotoxicity against human PC3 cells assessed as cell growth inhibition after 48 hrs by MTT assay. It is filed as functional, cell-based. As to conditions: PC-3, 48 h. The method, boiled down:
as §2

For test [5], the system named is A549. Kind of test: Cell cycle arrest in human A549 cells assessed as accumulation at S phase after 48 hrs by propidium iodide staining based flow cytometry (reference value: 9.3 %). Type of test: functional. The gist of the method:
as §1

Test [6] has as its system A549. Description: Cell cycle arrest in human A549 cells assessed as accumulation at G2/M phase after 48 hrs by propidium iodide staining based flow cytometry (reference value: 23.4 %). It is filed as functional. The method, boiled down: as §1
Test [7] has as its system A549. Kind of test: Induction of apoptosis in human A549 cells assessed as viable cells after 48 hrs by Annexin V-FITC/propidium iodide staining based flow cytometry (reference value: 98.2 %). It is filed as functional. The gist of the method:
(§3)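 2 × 10^5 A549 cells seeded and given 25 µM compound for 48 h. Cells were trypsinized and washed in ice-cold PBS. 1 × 10^5 cells were stained with Annexin V-FITC plus propidium iodide in binding buffer for 15 min at room temperature, diluted with binding buffer, kept on ice, and run on a flow cytometer. Quadrants: viable, early apoptotic, late apoptotic, necrotic.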

The subject of test [8] is A549. Description: Induction of apoptosis in human A549 cells assessed as early apoptotic cells after 48 hrs by Annexin V-FITC/propidium iodide staining based flow cytometry (reference value: 0.5 %). It is filed as functional. The gist of the method:
as §3

In test [9] the test system is A549. Description: Induction of apoptosis in human A549 cells assessed as late apoptotic cells after 48 hrs by Annexin V-FITC/propidium iodide staining based flow cytometry (reference value: 1.2 %). It is filed as functional. The gist of the method:
as §3

Test [10] has as its system A549. Description: Induction of apoptosis in human A549 cells assessed as necrotic cells after 48 hrs by Annexin V-FITC/propidium iodide staining based flow cytometry (reference value: 0.1 %). It is filed as functional. The method, boiled down:
as §3

Test [11] deals with A549. Kind of test: Induction of apoptosis in human A549 cells assessed as increase in caspase 3/7 activity after 48 hrs by Caspase-Glo 3/7 assay relative to control. It is filed as functional. The gist of the method: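 In duplicate, 8 × 10^3 A549 cells were treated with 25 µM compound for 48 h. Caspase-3/7 luminescence was read 1 h after adding the Caspase-Glo 3/7 substrate, with blank (medium plus reagent) subtracted. Fold increase = treated reading / control reading. Mean ± 1 SD.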

In the case of `O=c1[nH]cc(F)c(=O)[nH]1` [FLUOROURACIL], the Activity with A549 [1] is 74.3%; with A549 [5], 15.3%; in the test with A549 [6], 11.7%; with A549 [7], 93.2%; in the test on A549 [8], 5.2%; in the test with A549 [9], 1%. Further, the Activity in the test on A549 [10] is on record as 0.6%. For the same molecule, the concentration for half-maximal inhibition (IC50) with ASPC1 came to 98 µM; with MDA-MB-231, 35.9 µM; in test [2], 15.4 µM; in the test on A549 [3], 39.9 µM; in [4], 72.1 µM. In addition, the “fold change (FC)” value in the test on A549 [11] was 4.2.
